The source made the active and inactive calls. The calls are words filed in the database; no cut-off is given here.
Tests used:
DNA [1] = test: Displacement of Ethidium bromide from (AT)5 (5'-GGGATATA-TATATCCC-3') DNA (unknown origin)/EtBr complex assessed as decrease in initial absorbance of DNA by crystal violet staining based analysis; assay type: nucleic-acid assay
[2] = Binding affinity to DDD hairpin DNA (unknown origin) assessed as binding constant at 100 uM by ITC analysis
In short: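 Isothermal titration calorimetry of DDD hairpin (10 μM in cell) titrated with ligand (100 μM in syringe), 10 mM Tris-HCl pH 7.0, 30 °C; 25 injections of 10 μL. Heats of dilution subtracted; single-site binding model fitted; K averaged from triplicate experiments.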

[3] = Displacement of Ethidium bromide from G5C5 (5'-AAAGGGGG-CCCCCTTT-3') DNA (unknown origin)/EtBr complex assessed as decrease in initial absorbance of DNA by crystal violet staining based analysis
DNA [4] = test: Displacement of Ethidium bromide from A5T5 (5'-GGGAAAAATTTTTCCCCC-3') DNA (unknown origin)/EtBr complex assessed as decrease in initial absorbance of DNA by crystal violet staining based analysis; assay type: nucleic-acid assay
Calf thymus DNA [5] = test: Binding affinity to calf thymus DNA assessed as change in melting temperature by UV thermal denaturation assay; assay type: nucleic-acid assay; conditions: Bos taurus
In short: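 CT DNA in 10 mM Tris-HCl pH 7.0 at a DNA:ligand ratio of 30:1, in 1 cm quartz cuvettes. Absorbance read every 2 °C from 25 to 95 °C, heating at 1 °C/min. Tm taken from first-derivative plots.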

[6] = Displacement of Ethidium bromide from NFAT1 (5-GAAAAA-3') hairpin DNA (unknown origin)/EtBr complex assessed as decrease in initial absorbance of DNA by crystal violet staining based analysis
[7] = Binding affinity to DDD (5-CGAATT-3') hairpin DNA (unknown origin) assessed as binding constant by isothermal titration calorimetry
Calf thymus DNA [8] = test: Binding affinity to calf thymus DNA in Tris-HCl buffer at pH 5.0 assessed as dye aggregation in the DNA groove at 310nm at 1 mM incubated for 5 mins by UV spectra analysis; assay type: nucleic-acid assay; conditions: Bos taurus
In short: (§1)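 CT DNA (80 μM/bp) in 10 mM Tris-HCl pH 5.0 received small aliquots of ligand from a 1 mM stock; incubated 5 min at 20 °C. CD (average of three scans) and UV spectra recorded 215–350 nm in 0.5 nm increments under identical conditions.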

Calf thymus DNA [9] = test: Binding affinity to calf thymus DNA assessed as bathochromic shift by UV spectroscopic analysis; assay type: nucleic-acid assay; conditions: Bos taurus
In short: (§2)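 UV titration in 10 mM Tris-HCl pH 7.0 with ligand fixed at 5.0 μM and CT DNA:ligand ratios of 0:1, 1:1, 2:1, 5:1, 10:1 and 30:1.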

Calf thymus DNA [10] = test: Binding affinity to calf thymus DNA in Tris-HCl buffer at pH 7.0 assessed as decrease in viscosity incubated for 30 mins by Ostwald viscometer analysis; assay type: nucleic-acid assay; conditions: Bos taurus
In short: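 Ostwald viscometer at 23.0 ± 1 °C. CT DNA held at 300 μM/bp in 10 mM Tris-HCl pH 7.0 with ligand or ethidium at 0–26 μM, incubated 30 min before timing flow. (η/η0)^1/3 plotted against [ligand]/[DNA]; three replicates, SD shown.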

Calf thymus DNA [11] = test: Binding affinity to calf thymus DNA assessed as hypochromic shift by UV spectroscopic analysis; assay type: nucleic-acid assay; conditions: Bos taurus; in short: as §2
Calf thymus DNA [12] = test: Binding affinity to calf thymus DNA in Tris-HCl buffer at pH 7.0 assessed as change in entropy at 100 uM by isothermal titration […] analysis; assay type: nucleic-acid assay; conditions: Bos taurus
In short: (§3)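 ITC of CT DNA (100 μM/bp in cell) titrated with ligand (100 μM in syringe), 10 mM Tris-HCl pH 7.0; 25 injections of 10 μL at 30 °C, or for one ligand 50 injections of 5 μL at 27 °C. Buffer-into-DNA heats subtracted; single-site model gives K, N, ΔH and ΔS.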

[13] = Displacement of Ethidium bromide from DDD (5-CGAATT-3') hairpin DNA (unknown origin)/EtBr complex assessed as decrease in initial absorbance of DNA by crystal violet staining based analysis
[14] = Displacement of Ethidium bromide from cMyc (5'-CACGTG-3') hairpin DNA (unknown origin)/EtBr complex assessed as decrease in initial absorbance of DNA by crystal violet staining based analysis
Calf thymus DNA [15] = test: Binding affinity to calf thymus DNA in Tris-HCl buffer at pH 7.0 assessed as change in enthalpy at 100 uM by isothermal titration […] analysis; assay type: nucleic-acid assay; conditions: Bos taurus; in short: as §3
[16] = Displacement of Ethidium bromide from STAT6 (5'-TCCTAG-3') hairpin DNA (unknown origin)/EtBr complex assessed as decrease in initial absorbance of DNA by crystal violet staining based analysis
[17] = Displacement of Ethidium bromide from cMyc (5'-CACGTG-3') hairpin DNA (unknown origin)/EtBr complex assessed as binding constant by crystal violet staining based analysis
AT rich DNA [18] = test: Displacement of Ethidium bromide from AT3 (5'-ATATAT-3') hairpin DNA (unknown origin)/EtBr complex assessed as binding constant by crystal violet staining based analysis; assay type: nucleic-acid assay
[19] = Displacement of Ethidium bromide from G6 (5'-GGGGGG-3') hairpin DNA (unknown origin)/EtBr complex assessed as decrease in initial absorbance of DNA by crystal violet staining based analysis
Calf thymus DNA [20] = test: Binding affinity to calf thymus DNA in Tris-HCl buffer at pH 5.0 assessed as dye aggregation in the DNA groove at 337nm at 1 mM incubated for 5 mins by UV spectra analysis; assay type: nucleic-acid assay; conditions: Bos taurus; in short: as §1
[21] = Displacement of Ethidium bromide from STAT6 (5'-TCCTAG-3') hairpin DNA (unknown origin)/EtBr complex assessed as binding constant by crystal violet staining based analysis
[22] = Displacement of Ethidium bromide from NFAT1 (5-GAAAAA-3') hairpin DNA (unknown origin)/EtBr complex assessed as binding constant by crystal violet staining based analysis
Calf thymus DNA [23] = test: Binding affinity to calf thymus DNA in Tris-HCl buffer at pH 7.0 assessed as differential groove occupancy at 100 uM by ITC analysis; assay type: nucleic-acid assay; conditions: Bos taurus; in short: as §3
AT rich DNA [24] = test: Displacement of Ethidium bromide from AT3 (5'-ATATAT-3') hairpin DNA (unknown origin)/EtBr complex assessed as decrease in initial absorbance of DNA by crystal violet staining based analysis; assay type: nucleic-acid assay

Row | Compound | C50 (DNA [1]) [µM] | K [2] | C50 [3] [µM] | C50 (DNA [4]) [µM] | ΔTm (Calf thymus DNA [5]) [°C] | C50 [6] [µM] | C50 [13] [µM] | C50 [14] [µM] | C50 [16] [µM] | C50 [19] [µM] | C50 (AT rich DNA [24]) [µM] | also measured
1 | CN(C)c1ccc(C(=C2C=CC(=[N+](C)C)C=C2)c2ccc(OCc3ccccc3COc3ccc(C(=C4C=CC(=[N+](C)C)C=C4)c4ccc(N(C)C)cc4)cc3)cc2)cc1 | – | 20.5 10^5/M | – | – | 0.9 | 2.64 | 1.57 | 1.56 | 1.09 | 1 | 2.08 | K [7]: 20.5 10^5/M; Activity (Calf thymus DNA [8]): Active; Activity (Calf thymus DNA [9]): Active; Activity (Calf thymus DNA [10]): Dose-Dependent Effect; Activity (Calf thymus DNA [11]): Active; deltaS (Calf thymus DNA [12]): -0.12 kcal/mol; deltaH (Calf thymus DNA [15]): -44.7 kcal/mol; K [17]: 5.06e+06 M⁻¹; K (AT rich DNA [18]): 1.3 10^5/M; Activity (Calf thymus DNA [20]): Active; K [21]: 1.32 10^5/M; K [22]: 29.1 10^5/M; Activity (Calf thymus DNA [23]): Active
2 | CN(C)c1ccc(C(=C2C=CC(=[N+](C)C)C=C2)c2ccc3cc(N(C)C)ccc3c2)cc1 | 0.32 | 3.1 10^5/M | 0.88 | 0.52 | 4.6 | – | – | – | – | – | – | –
3 | CN(C)c1ccc(C(=C2C=CC(=[N+](C)C)C=C2)c2ccc(C#Cc3cc4c(cc3C#Cc3ccc(C(=C5C=CC(=[N+](C)C)C=C5)c5ccc(N(C)C)cc5)cc3)OCO4)cc2)cc1 | – | 0.5 10^5/M | – | – | 2.6 | 2.22 | 1.27 | 1.95 | 1.91 | 1.32 | 1.52 | –

Further lines, with some results ahead:

Row | C50 (DNA [1]) [µM] | K [2] | C50 [3] [µM] | C50 (DNA [4]) [µM] | ΔTm (Calf thymus DNA [5]) [°C] | C50 [6] [µM] | C50 [13] [µM] | C50 [14] [µM] | C50 [16] [µM] | C50 [19] [µM] | C50 (AT rich DNA [24]) [µM] | Compound | also measured
4 | 2.3 | 1.2 10^5/M | 7.21 | 2.4 | 2.6 | – | – | – | – | – | – | CC1=CC(=[N+](C)C)C=CC1=C(c1ccc(N(C)C)cc1C)c1ccc(N(C)C)cc1C | –
5 | 1.81 | 0.3 10^5/M | 2.09 | 1.83 | 1.6 | – | – | – | – | – | – | CN(C)c1ccc(C(=C2C=CC(=[N+](C)C)C=C2)c2ccc(N(C)C)c(-c3ccccc3)c2)cc1-c1ccccc1 | –
